Here are results for 4 compounds from ChEMBL document CHEMBL5329184, “Design, synthesis, electrochemistry and anti-trypanosomatid hit/lead identification of nitrofuranylazines” (RSC Med Chem, 2023).

In series [1] the test system is Trypanosoma cruzi. The series is described as follows: Antitrypanosomal activity against Trypanosoma cruzi epimastigotes assessed as parasite growth inhibition incubated for 48 hrs by resazurin staining based analysis. It counts as functional, organism-based. On the technique in general: The colour change of resazurin is a common sign of viable cells or microbes.

The next series concerns THP-1. Put plainly: cells. It counts as functional, cell-based. The settings on record: Homo sapiens, THP-1, 72 h.
Series [2] can be described thus: in vitro. The settings on record: monkey, Vero cells.
Series [3] has as its system Leishmania donovani. The series is described as follows: Antileishmanial activity against Leishmania donovani MHOM/IN/95/9515 amastigote assessed as inhibition of parasite growth incubated for 72 hrs by resazurin staining based analysis. The settings on record: MHOM/IN/95/9515, 72 h.
Series [4] is described as follows: in vitro. The settings on record: monkey, Vero cells. The source holds these as a separate data set.
For series [5], the system named is Leishmania donovani. Put plainly: Selectivity index, ratio of IC50 for antileishmanial activity against Leishmania donovani MHOM/IN/95/9515 promastigotes assessed as inhibition of parasite growth to IC50 for antileishmanial activity against Leishmania donovani MHOM/IN/95/9515 amastigote assessed as inhibition of parasite growth. The series is classed as functional.

Series [6] can be described thus: Selectivity index, ratio of IC50 for cytotoxicity against African green monkey Vero cells assessed as inhibition of cell growth to IC50 for antitrypanosomal activity against Trypanosoma cruzi epimastigotes assessed as parasite growth inhibition. The conditions noted are these: read-out: Ratio IC50. It counts as toxicity, cell-based.
Series [7] in a line: Selectivity index, ratio of IC50 for cytotoxicity against human THP-1 cells assessed as inhibition of cell growth to IC50 for antileishmanial activity against Leishmania donovani MHOM/IN/95/9515 amastigote assessed as inhibition of parasite growth. It counts as functional.
The test system of series [8] is Trypanosoma cruzi. Put plainly: Selectivity index, ratio of IC50 for antitrypanosomal activity against Trypanosoma cruzi epimastigote assessed as parasite growth inhibition to IC50 for antitrypanosomal activity against Trypanosoma cruzi trypomastigotes assessed as parasite growth inhibition. The series is classed as functional.
The nature of series [9]: in vitro. The settings on record: monkey, Vero cells. This is another data set of the same source.
Series [10] can be described thus: Selectivity index, ratio of IC50 for cytotoxicity against human THP-1 cells assessed as inhibition of cell growth to IC50 for antitrypanosomal activity against Trypanosoma cruzi trypomastigotes assessed as parasite growth inhibition. The series is classed as functional.
Series [11] relates to Leishmania major. Put plainly: Antileishmanial activity against Leishmania major IR-173 promastigotes assessed as inhibition of parasite growth incubated for 48 hrs by resazurin staining based analysis. The series is classed as functional, organism-based. The conditions noted are these: IR-173, 48 h. The method in brief:
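Logarithmic-phase promastigotes (1.25 × 10^6 cells per mL) grown in supplemented M199 with 10% FBS, pH 7.3–7.4, 26 °C. […] 48 h at 26 °C, then resazurin 24 h in the dark. Absorbance 570 minus 600 nm. IC50 by non-linear regression, mean ± SD of three biological replicates.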

The subject of series [12] is Trypanosoma cruzi. The series is described as follows: Antitrypanosomal activity against bloodstream Trypanosoma cruzi trypomastigotes infected in African green monkey Vero cells assessed as parasite growth inhibition incubated for 48 hrs by resazurin assay.
The subject of series [13] is Leishmania donovani. The series is described as follows: Antileishmanial activity against Leishmania donovani MHOM/IN/95/9515 promastigotes assessed as inhibition of parasite growth incubated for 48 hrs by resazurin staining based analysis. It counts as functional, organism-based. The settings on record: MHOM/IN/95/9515, 48 h.
A short description of series [14]: Selectivity index, ratio of IC50 for cytotoxicity against African green monkey Vero cells assessed as inhibition of cell growth to IC50 for antitrypanosomal activity against Trypanosoma cruzi trypomastigotes assessed as parasite growth inhibition. The series is classed as toxicity, cell-based. The settings on record: read-out: Ratio IC50.
Series [15] is described as follows: in vitro. The settings on record: monkey, Vero cells. The source holds these as a separate data set.
The test system of series [16] is Leishmania major. Put plainly: Selectivity index, ratio of IC50 for antileishmanial activity against Leishmania major IR-173 promastigotes assessed as inhibition of parasite growth to IC50 for antileishmanial activity against Leishmania major IR-173 amastigote assessed as inhibition of parasite growth. The series is classed as functional.
In series [17] the test system is Leishmania major. The series is described as follows: Antileishmanial activity against Leishmania major IR-173 amastigote assessed as inhibition of parasite growth incubated for 72 hrs by resazurin staining based analysis. The conditions noted are these: IR-173, 72 h.

Where only a bound is given, the exact number is not on record here.

For the compound `O=[N+]([O-])c1ccc(/C=N/N=C/c2ccc([N+](=O)[O-])o2)cc1`, the IC50 (usually the concentration needed to halve the response being measured) is 2.63 µM with Trypanosoma cruzi [1]; 16.8 µM with THP-1; 530 nM in the series on Leishmania donovani [3]; 700 nM with Leishmania major [11]; 780 nM in the series on Trypanosoma cruzi [12]; 700 nM in the series with Leishmania donovani [13]. Also, the IC50 in the series with Leishmania major [17] was found to be 7.9 µM. In addition, the selectivity ratio in “in vitro [2]” came out at 22; in “in vitro [4]”, 17; in series [6] it was 4; in the series “in vitro [9]”, 17; in [14], 15; in the series “in vitro [15]”, 1. For the same compound, the Ratio IC50 with Leishmania donovani [5] is 1.32; in series [7] it was 32; with Trypanosoma cruzi [8], 3.37; in series [10] it was 21; in the series with Leishmania major [16], 0.09.

Turning to `O=[N+]([O-])c1ccc(/C=N/N=C/c2ccc(Br)cc2)o1`, the IC50 in the series with Trypanosoma cruzi [1] was 46.1 µM; with THP-1, more than 100 µM; with Leishmania donovani [3] it was 6410 nM; in the series on Leishmania major [11] it was 750 nM; with Trypanosoma cruzi [12] it was more than 10000 nM; in the series on Leishmania donovani [13] it was 3560 nM. Further, the concentration for half-maximal inhibition (IC50) in the series with Leishmania major [17] was 0.63 µM. For the same compound, the selectivity ratio in “in vitro [2]” is 16; in “in vitro [4]” it was 28; in series [6], 2; in “in vitro [9]” it was 133; in the series “in vitro [15]”, 159. Further, the Ratio IC50 with Leishmania donovani [5] was determined as 0.56; in series [7], 16; with Leishmania major [16], 1.19.

Consider `O=Cc1ccc([N+](=O)[O-])o1`, for which the IC50 with Trypanosoma cruzi [1] is more than 10 µM; in the series on THP-1 it was 80.9 µM; in the series with Leishmania donovani [3] it was 2680 nM; in the series with Leishmania major [11] it was 7940 nM; in the series on Trypanosoma cruzi [12], more than 10000 nM; in the series on Leishmania donovani [13], more than 10000 nM. For the same compound, in the series with Leishmania major [17], the IC50 was 5.6 µM. The “Ratio IC50” value in series [7] came out at 30; with Leishmania major [16], 1.42. Besides, the selectivity ratio in “in vitro [9]” is 2; in “in vitro [15]”, 3.

For the compound `O=[N+]([O-])c1ccc(/C=N/N=C/c2ccc(F)cc2)o1`, the IC50 with Trypanosoma cruzi [1] was 3.56 µM; in the series with THP-1, 63.4 µM; in the series on Leishmania donovani [3], more than 10000 nM; in the series with Leishmania major [11] it was 730 nM; in the series with Trypanosoma cruzi [12], 1950 nM; in the series on Leishmania donovani [13] it was 1180 nM. The IC50 in the series with Leishmania major [17] was determined as 3.69 µM. In addition, the selectivity ratio is 40 in “in vitro [4]”; 13 in series [6]; 65 in the series “in vitro [9]”; 24 in series [14]; 13 in “in vitro [15]”. The Ratio IC50 was determined as 1.83 in the series on Trypanosoma cruzi [8], 51 in series [10] and 0.2 in the series on Leishmania major [16].
